Experimental data collected from several papers.
Protocols differ between the studies behind these lines.
AMY2: Pancreatic alpha-amylase (AMY2, Sus scrofa, UniProt P00690)
D14: D14 (Arabidopsis thaliana, UniProt Q9SQR3)

COc1ccc2oc(-c3ccc4nc(N)oc4c3)c/c(=N\c3ccccc3NC(=O)CCN)c2c1  remaining binding (Receptor-interacting serine/threonine-protein kinase 1 (RIPK1, Homo sapiens, UniProt Q13546); binding; 1 µM): 110%
O=c1cc(-c2ccc(O)cc2)oc2cc(O)cc(O)c12  inhibition (AMY2; enzyme activity, inhibitor; 50 µM): 87.5%
CC1=C(/C=C/C(C)=C/C=O)C(C)(C)C[C@H](O)C1  ΔTm (D14; thermal stability, DSF; 1 µM): 0.28 °C
O=c1cc(-c2ccc(O)c(O)c2)oc2cc(O)cc(O)c12  inhibition (AMY2; enzyme activity, inhibitor; 50 µM, 30 min): 97.5%
CC(=O)/C=C/C=C(C)/C=C/C1=C(C)CC(O)CC1(C)C (stereo in doubt)  ΔTm (D14; thermal stability; 20 µM): 4.65 °C
C1=C/COCc2cc(ccc2OCCN2CCCC2)Nc2nccc(n2)-c2cccc(c2)COC/1  remaining binding (Myosin-IIIb (MYO3B, Homo sapiens, UniProt Q8WXR4); binding; 0.1 µM): 100%
CC1=CC(O/C=C2/C(=O)OC3c4ccccc4CC23)OC1=O (racemic)  ΔTm (D14; thermal stability, DSF; 1 µM): -0.035 °C
O=c1c(O)c(-c2ccc(O)cc2O)oc2cc(O)cc(O)c12  inhibition (AMY2; enzyme activity, inhibitor; 50 µM, 30 min): 55.1%
CC1=C(/C=C/C(C)=C/C=O)C(C)(C)CCC1  ΔTm (D14; thermal stability, DSF; 1 µM): 0 °C
O=c1c(O)c(-c2ccc(O)c(O)c2)oc2c(Br)c(O)c(Br)c(O)c12  inhibition (AMY2; enzyme activity, inhibitor; 50 µM, 30 min): 70.2%
Cc1cc(F)cc2c(CCC(=O)N[C@@H]3C(=O)NC[C@H]3O)c(-c3ccc(F)cc3)[nH]c12  inhibition (Muscarinic acetylcholine receptor M2 (CHRM2, Homo sapiens, UniProt P08172); cell-free assay; 10 µM): -4%
Cc1cc(S(=O)(=O)N[C@H]2CC[C@H](CN3CCN(c4ccc(C5CCC(=O)NC5=O)cc4F)CC3)CC2)ccc1Nc1ncc(C(F)(F)F)c(N2CCC[C@](C)(O)C2)n1 (stereo partly drawn)  remaining binding (Cyclin-dependent kinase 4, with cyclin D1 (CDK4, Homo sapiens, UniProt P11802); binding, competition with immobilised ligand; 1 µM): 75%
COc1cc(O)c2c(c1)O[C@H](c1ccccc1)CC2=O  inhibition (AMY2; enzyme activity, inhibitor; 50 µM): 12.8%
C[C@]1(O)CCCN(c2nc(Nc3ccc(S(=O)(=O)N[C@H]4CC[C@H](CN5CCN(c6ccc(C7CCC(=O)NC7=O)cc6F)CC5)CC4)cc3Cl)ncc2C(F)(F)F)C1 (stereo partly drawn)  remaining binding (Cyclin-dependent kinase 4, with cyclin D3 (CDK4, Homo sapiens, UniProt P11802); binding, competition with immobilised ligand; 1 µM): 100%
C#Cc1cc(-c2cc(Nc3nc(N[C@@H](C)c4ccc(F)cn4)ncc3Cl)n[nH]2)ccc1C=O  inhibition (MAP kinase-activated protein kinase 5 (MAPKAPK5, Homo sapiens, UniProt Q8IW41); enzyme activity, inhibitor; 0.2 µM): 14.9%
O=c1c(O)c(-c2ccc(O)cc2)oc2cc(O)cc(O)c12  inhibition (AMY2; enzyme activity, inhibitor; 50 µM, 30 min): 88.9%
CCCCC(=O)Nc1ccc(-c2ccc3ncn(CCC)c(=O)c3c2)cn1  remaining binding (Serine/threonine-protein kinase 24 (STK24, Homo sapiens, UniProt Q9Y6E0); binding, competition with immobilised ligand; 0.5 µM): 97%
Cc1cc(O)c(-c2ccc([C@@H](C)CN(C)C)cc2)c2c1[nH]c(=O)c1sccc12  inhibition (Serine-protein kinase ATM (ATM, Homo sapiens, UniProt Q13315); cell-free assay, inhibitor; 0.1 µM, lysate): 6.43%
